In brackets after ≈: the same amount, converted by molar mass.
How the values were obtained:
Mus musculus [1] = assay: (§1) ED50 value was measured by sc administration against streptococcus pyogenes infection in mice (in vivo, in experiment 3); assay type: functional
Mus musculus [2] = assay: Plasma concentration of compound in mice by oral administration, 20 mg/kg at 4 hr; assay type: functional, organism-based; parameters: dose 20 mg/kg
Procedure, shortened: (§2)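 Peripheral plasma antibiotic levels in mice after a 20 mg/kg oral dose, sampled at timed points after administration. Levels were measured by microbiological agar assay with Micrococcus luteus seeded in Antibiotic Media 1, reading zone sizes, and were calculated from a standard curve for the appropriate compound. Each value is the average of five mice per time point, in μg/mL.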

Rattus norvegicus [3] = species: Rattus norvegicus; assay: Fluid concentration in urine was determined in rats at 0.5 hr; assay type: functional
Procedure, shortened: (§3)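 Rats dosed by gavage at 20 mg/kg; lung, liver, kidney, urine and serum sampled at 0.5, 1, 2, 4 and 6 h after dosing. Antibiotic measured by microbiological assay with Micrococcus luteus seeded in Antibiotic Medium 1. Zone sizes were read against the standard curve for the same compound. Each value is the average of three rats per time point.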

Rattus norvegicus [4] = species: Rattus norvegicus; assay: Fluid concentration in urine was determined in rats at 1 hr; assay type: functional; procedure, shortened: as §3
Rattus norvegicus [5] = species: Rattus norvegicus; assay: Fluid concentration in urine was determined in rats at 6 hr; assay type: functional; procedure, shortened: as §3
Rattus norvegicus [6] = species: Rattus norvegicus; assay: Fluid concentration in kidney tissue was determined in rats at 0.5 hr; assay type: functional
Procedure, shortened: (§4)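 Rats were gavaged at 20 mg/kg and tissues sampled 0.5–6 h after dosing. Drug was assayed microbiologically with Micrococcus luteus seeded in Antibiotic Media 1. Zone sizes were read against each compound's own standard curve. Values are the mean of three rats per time point, in μg/g.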

Rattus norvegicus [7] = species: Rattus norvegicus; assay: Fluid concentration in kidney tissue was determined in rats at 4 hr; assay type: functional; procedure, shortened: as §4
Rattus norvegicus [8] = species: Rattus norvegicus; assay: Fluid concentration in liver tissue was determined in rats at 2 hr; assay type: functional; procedure, shortened: as §3
Rattus norvegicus [9] = species: Rattus norvegicus; assay: Fluid concentration in liver tissue was determined in rats at 4 hr; assay type: functional; procedure, shortened: as §3
Rattus norvegicus [10] = species: Rattus norvegicus; assay: Fluid concentration in serum was determined in rats at 0.5 hr; assay type: functional; procedure, shortened: as §3
Rattus norvegicus [11] = species: Rattus norvegicus; assay: Fluid concentration in serum was determined in rats at 1 hr; assay type: functional; procedure, shortened: as §3
Rattus norvegicus [12] = species: Rattus norvegicus; assay: Fluid concentration in serum was determined in rats at 4 hr; assay type: functional; procedure, shortened: as §3
Rattus norvegicus [13] = species: Rattus norvegicus; assay: Fluid concentration in serum was determined in rats at 6 hr; assay type: functional; procedure, shortened: as §3
Rattus norvegicus [14] = assay: Plasma concentration in rats was determined by subcutaneous administration, 20 mg/kg at 2 hr; assay type: functional, organism-based; parameters: dose 20 mg/kg
Procedure, shortened: as §2, with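 “rats given” for “mice after a”, “orally or subcutaneously. Plasma was” for “oral dose,”, “dosing.” for “administration.”, “three rats” for “five mice”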

Rattus norvegicus [15] = assay: Plasma concentration in rats was determined by oral administration, 20 mg/kg at 2 hr; assay type: functional, organism-based; parameters: dose 20 mg/kg
Procedure, shortened: as §2, with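 “rats given” for “mice after a”, “orally or subcutaneously. Plasma was” for “oral dose,”, “dosing.” for “administration.”, “three rats” for “five mice”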

Rattus norvegicus [16] = assay: Plasma concentration in rats was determined by oral administration, 20 mg/kg at 4 hr; assay type: functional, organism-based; parameters: dose 20 mg/kg
Procedure, shortened: as §2, with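 “rats given” for “mice after a”, “orally or subcutaneously. Plasma was” for “oral dose,”, “dosing.” for “administration.”, “three rats” for “five mice”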

Rattus norvegicus [17] = assay: Plasma concentration in rats was determined by oral administration, 20 mg/kg at 8 hr; assay type: functional, organism-based; parameters: dose 20 mg/kg
Procedure, shortened: as §2, with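 “rats given” for “mice after a”, “orally or subcutaneously. Plasma was” for “oral dose,”, “dosing.” for “administration.”, “three rats” for “five mice”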

Enterococcus faecalis [18] = assay: MIC value was measured against streptococcus faecalis X66; assay type: functional
Procedure, shortened: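 Susceptibility determined by standard agar-dilution method against a panel of bacterial strains.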

Rattus norvegicus [19] = species: Rattus norvegicus; assay: Fluid concentration in kidney tissue was determined in rats at 1 hr; assay type: functional; procedure, shortened: as §4
Rattus norvegicus [20] = species: Rattus norvegicus; assay: Fluid concentration in liver tissue was determined in rats at 6 hr; assay type: functional; procedure, shortened: as §3
Rattus norvegicus [21] = species: Rattus norvegicus; assay: Fluid concentration in serum was determined in rats at 2 hr; assay type: functional; procedure, shortened: as §3
Mus musculus [22] = species: Mus musculus
Mus musculus [23] = species: Mus musculus; remark: listed apart in the source
Mus musculus [24] = species: Mus musculus; remark: listed apart in the source
Rattus norvegicus [25] = species: Rattus norvegicus
Rattus norvegicus [26] = species: Rattus norvegicus; remark: listed apart in the source
Rattus norvegicus [27] = species: Rattus norvegicus; remark: listed apart in the source
Mus musculus [28] = assay: ED50 value was measured by sc administration against streptococcus pyogenes infection in mice (in vivo, in experiment 2); assay type: functional
Procedure, shortened: (§5)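 Infected mice were dosed orally or subcutaneously at 1 and 5 h postinfection, 0.25 mL of antibiotic solution in 10% aqueous ethanol per dose. Tartaric acid was added where needed for solubility. Several dose concentrations were tested to give the ED50.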

Mus musculus [29] = assay: as §1; assay type: functional; procedure, shortened: as §5; remark: listed apart in the source
Mus musculus [30] = assay: ED50 value was measured by po administration against streptococcus pyogenes infection in mice (in vivo, in experiment 2); assay type: functional; procedure, shortened: as §5
Mus musculus [31] = assay: ED50 value was measured by po administration against streptococcus pneumoniae infection in mice (in vivo, in experiment 2); assay type: functional; procedure, shortened: as §5
Mus musculus [32] = assay: Plasma concentration in mice was determined by oral administration, 20 mg/kg at 2 h; assay type: functional, organism-based; parameters: dose 20 mg/kg
Procedure, shortened: (§6)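 Mice given 20 mg/kg orally or subcutaneously; peripheral plasma sampled at 5, 20 and 40 min and at 1, 2 and 4 h after dosing. Microbiological assay used Micrococcus luteus seeded in Antibiotic Medium 1, with zone sizes converted by the compound's own standard curve. Each value is the average of five mice per time point.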

Mus musculus [33] = assay: Plasma concentration in mice was determined by oral administration, 20 mg/kg at 20 min; assay type: functional, organism-based; parameters: dose 20 mg/kg; procedure, shortened: as §6
Mus musculus [34] = assay: Plasma concentration in mice was determined by oral administration, 20 mg/kg at 4 h; assay type: functional, organism-based; parameters: dose 20 mg/kg; procedure, shortened: as §6
Mus musculus [35] = assay: Plasma concentration in mice was determined by oral administration, 20 mg/kg at 40 min; assay type: functional, organism-based; parameters: dose 20 mg/kg; procedure, shortened: as §6
Rattus norvegicus [36] = species: Rattus norvegicus; assay: Fluid concentration in urine tissue was determined in rats at 6 h; assay type: functional; procedure, shortened: as §3
Rattus norvegicus [37] = species: Rattus norvegicus; assay: Fluid concentration in kidney tissue was determined in rats at 0.5 h; assay type: functional; procedure, shortened: as §4
Rattus norvegicus [38] = species: Rattus norvegicus; assay: Fluid concentration in kidney tissue was determined in rats at 2 h; assay type: functional; procedure, shortened: as §4
Rattus norvegicus [39] = species: Rattus norvegicus; assay: Fluid concentration in kidney tissue was determined in rats at 6 h; assay type: functional; procedure, shortened: as §4
Rattus norvegicus [40] = species: Rattus norvegicus; assay: Fluid concentration in liver tissue was determined in rats at 4 h; assay type: functional; procedure, shortened: as §3
Rattus norvegicus [41] = species: Rattus norvegicus; assay: Fluid concentration in liver tissue was determined in rats at 6 h; assay type: functional; procedure, shortened: as §3
Rattus norvegicus [42] = species: Rattus norvegicus; assay: Fluid concentration in serum tissue was determined in rats at 0.5 h; assay type: functional; procedure, shortened: as §3
Rattus norvegicus [43] = species: Rattus norvegicus; assay: Fluid concentration in serum tissue was determined in rats at 1 h; assay type: functional; procedure, shortened: as §3
Rattus norvegicus [44] = species: Rattus norvegicus; assay: Fluid concentration in serum tissue was determined in rats at 2 h; assay type: functional; procedure, shortened: as §3
Rattus norvegicus [45] = species: Rattus norvegicus; assay: Fluid concentration in serum tissue was determined in rats at 6 h; assay type: functional; procedure, shortened: as §3
Rattus norvegicus [46] = species: Rattus norvegicus; assay: Fluid concentration in urine tissue was determined in rats at 1 h; assay type: functional; procedure, shortened: as §3
Rattus norvegicus [47] = species: Rattus norvegicus; assay: Fluid concentration in urine tissue was determined in rats at 4 h; assay type: functional; procedure, shortened: as §3
Rattus norvegicus [48] = assay: Plasma concentration in rats was determined by subcutaneous administration, 20 mg/kg at 20 min; assay type: functional, organism-based; parameters: dose 20 mg/kg
Procedure, shortened: as §2, with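 “rats given” for “mice after a”, “orally or subcutaneously. Plasma was” for “oral dose,”, “dosing.” for “administration.”, “three rats” for “five mice”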

Rattus norvegicus [49] = assay: Plasma concentration in rats was determined by subcutaneous administration, 20 mg/kg at 4 h; assay type: functional, organism-based; parameters: dose 20 mg/kg
Procedure, shortened: as §2, with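 “rats given” for “mice after a”, “orally or subcutaneously. Plasma was” for “oral dose,”, “dosing.” for “administration.”, “three rats” for “five mice”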

Enterococcus faecalis [50] = assay: MIC value was measured against streptococcus faecalis.; assay type: functional
Mus musculus [51] = assay: ED50 value was measured by po administration against staphylococcus aureus infection in mice (in vivo, in experiment 2); assay type: functional; procedure, shortened: as §5
Rattus norvegicus [52] = species: Rattus norvegicus; remark: listed apart in the source
Rattus norvegicus [53] = species: Rattus norvegicus; remark: listed apart in the source
Rattus norvegicus [54] = species: Rattus norvegicus; remark: listed apart in the source

CC[C@H]1OC(=O)[C@H](C)[C@@H](O[C@H]2C[C@@](C)(OC)[C@@H](O)[C@H](C)O2)[C@H](C)[C@@H](O[C@@H]2O[C@H](C)C[C@H](N(C)C)[C@H]2O)[C@](C)(O)C[C@@H](C)C(=O)[C@H](C)[C@@H](O)[C@]1(C)O [ERYTHROMYCIN]
ED50 (Mus musculus [1]): 2.8 mg/kg
Plasma concentration (Mus musculus [2]): 0 µg/mL
Activity (Rattus norvegicus [3]): 7.5 µg/mL
Activity (Rattus norvegicus [4]): 10.8 µg/mL
Activity (Rattus norvegicus [5]): 0.35 µg/mL
Activity (Rattus norvegicus [6]): 0.17 µg/mL
Activity (Rattus norvegicus [7]): 0 µg/mL
Activity (Rattus norvegicus [8]): 0.04 µg/mL
Activity (Rattus norvegicus [9]): 0 µg/mL
Activity (Rattus norvegicus [10]): 0.01 µg/mL
Activity (Rattus norvegicus [11]): 0.4 µg/mL
Activity (Rattus norvegicus [12]): 0 µg/mL
Activity (Rattus norvegicus [13]): 0 µg/mL
Plasma concentration (Rattus norvegicus [14]): 1.06 µg/mL
Plasma concentration (Rattus norvegicus [15]): 0.03 µg/mL
Plasma concentration (Rattus norvegicus [16]): 0.02 µg/mL
Plasma concentration (Rattus norvegicus [17]): 0.01 µg/mL
MIC (Enterococcus faecalis [18]): 0.06 µg/mL (≈ 0.0818 µM)
Activity (Rattus norvegicus [19]): 0.15 µg/mL
Activity (Rattus norvegicus [20]): 0 µg/mL
Activity (Rattus norvegicus [21]): 0 µg/mL
Plasma concentration (Mus musculus [22]): 0 µg/mL
Plasma concentration (Mus musculus [23]): 0.01 µg/mL
Plasma concentration (Mus musculus [24]): 0.1 µg/mL
Plasma concentration (Rattus norvegicus [25]): 1.31 µg/mL
Plasma concentration (Rattus norvegicus [26]): 1.16 µg/mL
Plasma concentration (Rattus norvegicus [27]): 0.7 µg/mL

CCCN[C@@H]1[C@H](C)[C@@H](O)[C@](C)(O)[C@@H](CC)OC(=O)[C@H](C)[C@@H](OC2CC(C)(OC)C(O)C(C)O2)[C@H](C)[C@@H](OC2OC(C)CC(N(C)C)C2O)[C@](C)(O)C[C@H]1C (some centres undefined)
ED50 (Mus musculus [28]): 1.4 mg/kg
ED50 (Mus musculus [29]): 1.7 mg/kg
ED50 (Mus musculus [30]): 6 mg/kg
ED50 (Mus musculus [31]): 13 mg/kg
Plasma concentration (Mus musculus [32]): 0.07 µg/mL
Plasma concentration (Mus musculus [33]): 0.01 µg/mL
Plasma concentration (Mus musculus [34]): 0.06 µg/mL
Plasma concentration (Mus musculus [35]): 0.036 µg/mL
Activity (Rattus norvegicus [36]): 11.3 µg/mL
Activity (Rattus norvegicus [37]): 0.1 µg/mL
Activity (Rattus norvegicus [38]): 3.25 µg/mL
Activity (Rattus norvegicus [39]): 3.21 µg/mL
Activity (Rattus norvegicus [40]): 3.06 µg/mL
Activity (Rattus norvegicus [41]): 1.19 µg/mL
Activity (Rattus norvegicus [42]): 0.15 µg/mL
Activity (Rattus norvegicus [43]): 0.04 µg/mL
Activity (Rattus norvegicus [44]): 0.23 µg/mL
Activity (Rattus norvegicus [45]): 0.05 µg/mL
Activity (Rattus norvegicus [46]): 3.78 µg/mL
Activity (Rattus norvegicus [47]): 18.63 µg/mL
Plasma concentration (Rattus norvegicus [48]): 0.07 µg/mL
Plasma concentration (Rattus norvegicus [49]): 0.23 µg/mL
MIC (Enterococcus faecalis [50]): 0.12 µg/mL (≈ 0.154 µM)
ED50 (Mus musculus [51]): 25 mg/kg
Plasma concentration (Rattus norvegicus [52]): 0.01 µg/mL
Plasma concentration (Rattus norvegicus [53]): 0.28 µg/mL
Plasma concentration (Rattus norvegicus [54]): 0.06 µg/mL

Source: ChEMBL document CHEMBL1125014, “Synthesis and structure-activity relationships of new 9-N-alkyl derivatives of 9(S)-erythromycylamine” (1990)
